HSF1 inhib = HSF1 inhibition; NIH3T3-HGL HSE-luciferase, MG132-induced, luminescence 8 h; active compounds read low; AID 2098; hit rate 0.77% among 300,000; activity change, negative = inhibition, % at 7.5 µM (by protocol);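 active = more than half of replicate wells show activity change below -50%, luminescence cut by over half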;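 also: luciferase reports HSF-1 transcriptional activity via heat shock element; 0% = median of DMSO wells and -100% = zero luminescence signal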
T cruzi inh = blocks replication of Trypanosoma cruzi | hit rate 1.4% among 300,000 | T. cruzi beta-gal in NIH3T3, luminescence, 90 h | inhibition, % (test concentration not listed) | AID 1885;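 active = mean inhibition across valid replicates above about 55%, limit read from the data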;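 also: signal also drops with host cell toxicity which is not excluded here; 0% = plate median of DMSO wells and 100% = zero luminescence signal; higher percent means less beta-gal luminescence so fewer parasites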
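System: Mouse NIH/3T3 fibroblasts infected with β-gal-expressing T. cruzi Tulahuen C4 | Quantity: NIH/3T3 cells, 5,000 per well | Reagent: 5000 reporter trypomastigotes per well | Dosing: Compound pinned at 50 nL/well, DMSO | Schedule: 3 h host attachment, then at least 90 h co-culture | Detection: GalScreen luminescence, 60 min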
HSF1 activator = increases HSF-1 driven luciferase reporter signal | hit rate 1.7% among 300,000 | NIH3T3-HGL HSF-1 luciferase reporter, MG132, 8 h; 100% = twice DMSO control signal | AID 504408 | activation, % at 9 µM;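 active = mean replicate activation of at least 50% with a set share of replicates each reaching 50%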;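 also: 0% = median of the neutral control wells and 100% = twice that signal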
Hsp70 act = transcriptional activators of Hsp70. activation, % at 10 µM. HeLa Hsp70 promoter luciferase reporter, luminescence; scaled: vehicle 0, proteasome-inhibitor control 100%. AID 1203. hit rate 0.04% among 200,000;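 active = activation above the mean across all tested compounds plus 3 SD, cutoff set per campaign, cut at about 5.5% in these data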;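 also: 100% = MG132 at 30 µM as the positive control and 0% = DMSO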
Lmaj promast = Leishmania major promastigote growth inhibition; Leishmania major promastigotes, resazurin fluorescence viability; inhibition, % at 10 µM; hit rate 9% among 200,000; AID 1063; in the data active = inhibition above about 50%;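 also: promastigotes grown with compound for 44 hours at 28 °C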
Numbers without * were called inactive; ? = inconclusive; . = not tested or not shown. The sample as a whole holds a higher share of hits than the screen did.

SMILES	HSF1 inhib	T cruzi inh	HSF1 activator	Hsp70 act	Lmaj promast
c1ccc(CN(Cc2ccco2)C(c2ccncc2)c2nnnn2C2CCCC2)cc1 (stereo not given)	.	-4	.	0	95*
COc1ccc(C2=NS(=O)(=O)N(C)C(C(=O)N3CCC(C(N)=O)CC3)=C2)cc1	-6	3	-17	.	.
O=c1[nH]c(CSc2ncnc3sccc23)nc2ccccc12	30	-1	56*	.	.
Cn1c(CCNS(=O)(=O)c2ccccc2)nnc1SCc1cccnc1	-2	12	8	.	.
CCCCNC(=O)c1cc2c(-c3ccc(Cl)cc3)nn(C)c2s1	1	16	8	0	-1
COc1cc(NC(=S)N2CCN(S(=O)(=O)c3ccc(C)cc3)CC2)cc(OC)c1	-12	0	-1	.	.
C[C@]12CCC(O)CC1CCC1C2CC[C@]2(C)C(c3cc(C(F)(F)F)n[nH]3)CCC12 (stereo not given in full)	-7	9	-5	.	.
CCCOc1ccc(CNC(=O)c2ccc3c(c2)N(CC)CCS3)cc1	21	20	23	.	.
COc1ccc2c(c1)CCC/C2=N/OC(=O)c1ccccc1OC	3	-1	16	0	18
CCC1(C)Cc2ccccc2-c2[nH][nH]c(=O)c21 (stereo not given)	-8	-10	17	0	1
O=C(CNC(=O)c1cccc(F)c1)N/N=C/c1cccc([N+](=O)[O-])c1	0	10	2	0	81*
S=C(NCCc1ccccc1)NCc1cccs1	13	-6	45	0	79*
COc1cccc2c1C(=O)C=C(C)C2=O	-1	-15	14	0	99*
Cc1ccccc1NC(=S)NCc1ccco1	6	1	14	0	0
CC(C(=O)NCc1ccco1)n1cc([N+](=O)[O-])cn1 (stereo not given)	-7	1	-15	0	1
Cc1ccc(CSc2nnc(CS(=O)Cc3ccc(Cl)cc3Cl)n2C)cc1 (stereo not given)	-2	20	-3	0	0
O=C(NCc1cccc(C(F)(F)F)c1)C1CC(c2ccccc2[N+](=O)[O-])=NO1 (stereo not given)	10	-10	16	0	-6
Clc1ccc(-c2csc(N/N=C/c3cccnc3)n2)c(Cl)c1	4	52	10	0	-2
COc1ccc(-c2cc3c(=O)n(CC(=O)NCCCN4CCC(N5CCCCC5)CC4)ncn3n2)cc1	-11	30	-27	.	.
CCCCSc1nc2sc3c(c2c(=O)n1-c1ccccc1)CCN(C)C3	1	55*	-12	.	.
CCC(=O)NC(c1ccc(OC)cc1)c1c(O)ccc2ccccc12 (stereo not given)	-6	-72	-6	0	99*
CCN(CC)S(=O)(=O)c1ccc(NS(=O)(=O)CC23CCC(CC2=O)C3(C)C)cc1 (stereo not given)	-3	16	-5	0	44
CC(Sc1nnnn1C)C(=O)Nc1ccc(Oc2ccccc2)cc1 (stereo not given)	-68*	19	-74	-1	9
CCOc1ccc(NC(=S)N(CCOC)C(C)c2cccnc2)cc1 (stereo not given)	-8	13	-9	0	73*
CCc1c(C)nc2ncnn2c1NCCc1ccc(Cl)cc1	0	12	14	0	38
SMILES	HSF1 inhib	T cruzi inh	HSF1 activator	Hsp70 act	Lmaj promast
Cc1cccc(C(=O)Nc2nnc(SCC(=O)Nc3ccc4c(c3)oc3ccccc34)s2)c1	4	-9	29	0	17
COc1ccc2nc(N=Nc3ccc(O)c4ccccc34)sc2c1	-16	49	-8	0	98*
Cc1cccc2[nH]c3c(N4CCC5(CC4)OCCO5)ncnc3c12	-5	-21	-11	0	43
Cc1ccc(S(=O)(=O)Nc2ccc3c(c2)nc2n3CCN(Cc3ccccc3)C2)cc1	-3	?	-4	0	99*
CCN(C(=O)CSc1nnc(-c2ccc(Cl)cc2)n1C)C1CCS(=O)(=O)C1 (stereo not given)	-8	-4	-16	0	-4
Cc1nc(Sc2ccc(Br)cc2)c(C#N)c(C)c1[N+](=O)[O-]	74	42	128*	.	.
O=C(Cc1ccccc1F)Nc1ccc(SC(F)F)cc1	27	-7	59*	0	0
Cc1cc(N2CCN(c3ccccc3)CC2)nc(-c2ccccc2O)n1	1	-7	11	0	3
COc1ccc(CNC(=O)C2(c3ccc(Cl)cc3)CC2)cc1	-7	-4	5	0	4
C1CCN(c2nc(N3CCCC3)nc(N3CCNCC3)n2)C1	-6	-13	-4	0	100*
O=S(=O)(NCc1ccccc1)c1ccc(-n2cccn2)cc1	-6	-10	4	.	.
CCCC(C)C(=O)Nc1ncc(S(=O)(=O)c2ccc([N+](=O)[O-])cc2)s1 (stereo not given)	0	63*	14	.	.
Cc1ccc(NC(=O)CSc2ncccc2C(=O)Oc2cccc([N+](=O)[O-])c2)cc1Cl	32	-6	82*	0	70*
C=C(C(=O)c1ccccc1)C(c1ccccc1)C(C)C(=O)c1ccccc1 (stereo not given)	47	49	62*	0	89*
COC(=O)[C@H](Cc1ccccc1)NC(=O)O[C@@H]1C(=O)c2cc(Br)ccc2O[C@H]1c1cccc(OC)c1	12	-7	37	0	-2
CCOC(=O)c1c(C)[nH]c(C)c1S(=O)(=O)NCc1ccc(OCC)cc1	0	-10	13	.	.
Cc1ccc(NS(=O)(=O)c2cc(C(=O)NCCSC3CCCCC3)ccc2C)cc1	6	34	-4	0	79*
O=C(CSc1nnc(-c2ccc(S(=O)(=O)N3CCCC3)cc2)o1)NCc1ccco1	-6	-7	-1	0	88*
O=C(NCCc1ccccc1)c1ccc2c(c1)OCCCO2	-83*	-4	-86	.	.
CCN(CC1CCCN(CCc2cccc(F)c2)C1)C(=O)c1cc2ccccc2o1 (stereo not given)	-4	50	3	.	.
O=C(/C=C/c1ccc(Cl)cc1)N(Cc1ccccc1)C1CCS(=O)(=O)C1 (stereo not given)	-3	2	-6	0	3
COc1ccc(C(C(=O)NC2CCCC2)N(Cc2ccc(F)cc2)C(=O)c2ccn[nH]2)cc1OC (stereo not given)	-7	-5	9	0	-3
Nn1c(=O)c2ccccc2n2c(SCc3ccccc3)nnc12	-68*	5	-76	0	-9
Cc1ccc(NC(=O)C2CCN(S(=O)(=O)c3c(C)noc3C)CC2)cc1C	2	23	8	0	99*
Clc1ccc(OCc2nnc(SCCN3CCCCC3)n2Cc2ccco2)cc1	0	17	21	0	100*
SMILES	HSF1 inhib	T cruzi inh	HSF1 activator	Hsp70 act	Lmaj promast
O=c1[nH]ncc(N2CCN(C(c3ccccc3)c3ccccc3)CC2)c1Cl	5	32	-12	0	93*
Cc1cc(Br)cc(C)c1OCCCCN(C)C	0	63*	-8	0	100*
CCCN1C2CCCC1CC(NC(=O)c1ccc(OC)cc1)C2 (stereo not given)	1	4	-17	.	.
O=C(c1cc2ccccc2oc1=O)N(c1ccc(Cl)cc1)C1C=CS(=O)(=O)C1 (stereo not given)	-4	-36	14	0	61*
Cc1cc(C(=O)N/N=C/C=C/c2ccccc2)n[nH]1	2	-12	8	.	.
Cc1ccccc1NC(=O)CNC(=O)c1ccc(C(F)(F)F)cc1	6	-7	1	0	62*
